Measured values as given in ChEMBL document CHEMBL3351523 (Bioorg Med Chem, 2014).

Legend:
Yellow fever virus = test: Antiviral activity against Yellow fever virus infected in BHK21 cells assessed as inhibition of virus-induced cytopathogenicity after 3 to 4 days by MTT assay; assay type: functional, organism-based; conditions: BHK-21
Human alphaherpesvirus 1 = test: Antiviral activity against HSV1 infected in african green monkey Vero 76 cells assessed as reduction in plaque number after 3 days by plaque reduction assay; assay type: functional, organism-based; conditions: Human alphaherpesvirus 1, Vero, 72 h
[1] = Cytotoxicity against mock-infected african green monkey Vero 76 cells after 48 to 96 hrs by MTT assay; assay type: cell-based; conditions: chlorocebus sabaeus, mock-infected Vero 76 cells
[2] = Cytotoxicity against mock-infected MDBK cells after 48 to 96 hrs by MTT assay; assay type: cell-based, Bos taurus; conditions: cattle
How it was run: (§1)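 Mock-infected MDBK (6 × 10^5 cells/mL; MEM-E, 10% horse serum, 1 mM pyruvate) or BHK (1 × 10^6 cells/mL; MEM-E, 10% FBS) cells were incubated at 37 °C, 5% CO2 with serial dilutions from 100 µM, 1:5. Viability by MTT after 48–96 h. CC50 from linear regression against untreated controls.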

[3] = Cytotoxicity against mock-infected BHK21 cells after 48 to 96 hrs by MTT assay; assay type: functional; conditions: Mesocricetus auratus, BHK-21; how it was run: as §1
Vaccinia virus = test: Antiviral activity against Vaccinia Virus infected in african green monkey Vero 76 cells assessed as reduction in plaque number after 3 days by plaque reduction assay; assay type: functional, organism-based; conditions: Orthopoxvirus vaccinia, 72 h
Reovirus sp. = test: Antiviral activity against Reovirus type-1 infected in BHK21 cells assessed as inhibition of virus-induced cytopathogenicity after 3 to 4 days by MTT assay; assay type: functional, organism-based; conditions: BHK-21
[4] = tested on: Human immunodeficiency virus 1; test: Antiviral activity against HIV1 infected in human MT4 cells assessed as inhibition of virus-induced cytopathogenicity after 4 days by MTT assay; assay type: functional, organism-based; conditions: Human immunodeficiency virus 1, MT4, 96 h
How it was run: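 MT-4 cells (1 × 10^4/well in RPMI) were infected acutely with HIV-1 IIIB, 100 CCID50 (m.o.i. 0.01), with serial dilutions from 100 µM, 1:5. After 4 days at 37 °C, protection from virus-induced cytopathogenicity was read by MTT. EC50 came from linear regression against untreated controls.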

[5] = Cytotoxicity against mock-infected human MT4 cells after 96 hrs by MTT assay; assay type: cell-based
How it was run: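 Exponentially growing MT-4 cells were seeded at 1 × 10^5 cells/mL in RPMI-1640 with 10% FBS and held at 37 °C, 5% CO2 with serial compound dilutions. Viability was read by MTT after 96 h. CC50 from linear regression against untreated controls.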

[6] = tested on: Vesicular stomatitis virus; test: Antiviral activity against Vesicular stomatitis virus infected in african green monkey Vero 76 cells assessed as reduction in plaque number after 2 days by plaque reduction assay; assay type: functional, organism-based; conditions: 48 h
[7] = tested on: Bovine viral diarrhea virus 1; test: Antiviral activity against Bovine viral diarrhea virus infected in MDBK cells assessed as inhibition of virus-induced cytopathogenicity after 3 to 4 days by MTT assay; assay type: functional, organism-based; conditions: Bovine viral diarrhea virus isolates and strains
[8] = tested on: Respiratory syncytial virus; test: Antiviral activity against Respiratory syncytial virus infected in african green monkey Vero 76 cells assessed as reduction in plaque number after 5 days by plaque reduction assay; assay type: functional, organism-based; conditions: human respiratory syncytial virus, 120 h
Coxsackievirus B5 = test: Antiviral activity against Coxsackievirus B5 infected in african green monkey Vero 76 cells assessed as reduction in plaque number after 3 days by plaque reduction assay; assay type: functional, organism-based; conditions: Enterovirus B, 72 h
Poliovirus 1 = test: Antiviral activity against Poliovirus type 1 Sabin strain infected in african green monkey Vero 76 cells assessed as reduction in plaque number after 2 days by plaque reduction assay; assay type: functional, organism-based; conditions: Enterovirus C, 48 h

SMILES | EC50 (Yellow fever virus) | EC50 (Human alphaherpesvirus 1) | CC50 [1] | CC50 [2] | CC50 [3] | EC50 (Vaccinia virus) | EC50 (Reovirus sp.) | EC50 [4] | CC50 at 96 h [5] | EC50 [6] | EC50 [7] | EC50 [8] | EC50 (Coxsackievirus B5) | EC50 (Poliovirus 1)
CC(=O)Nc1ccc(Cc2nc3ccccc3[nH]2)cc1 | > 100 µM | > 100 µM | > 100 µM | > 100 µM | > 100 µM | > 100 µM | > 100 µM | > 100 µM | > 100 µM | > 100 µM | > 100 µM | > 100 µM | > 100 µM | > 100 µM
COc1ccc2c(c1)nnn1c3cc(Cl)c(Cl)cc3nc21 | > 100 µM | > 100 µM | > 100 µM | > 100 µM | > 100 µM | > 100 µM | > 100 µM | > 100 µM | > 100 µM | > 100 µM | > 100 µM | > 100 µM | > 100 µM | > 100 µM
FC(F)(F)c1ccc2c(c1)nc(Cc1ccc(Cl)c(Cl)c1)n2C[C@@H]1CCCN2CCCC[C@H]12 | > 100 µM | > 100 µM | > 100 µM | 37 µM | > 100 µM | > 100 µM | > 100 µM | > 100 µM | > 100 µM | > 100 µM | > 100 µM | > 100 µM | > 100 µM | > 100 µM
COc1ccc(Cc2nc3cc(C(F)(F)F)ccc3n2C[C@@H]2CCCN3CCCC[C@H]23)cc1 | > 100 µM | > 100 µM | 89 µM | > 100 µM | > 100 µM | > 100 µM | > 100 µM | > 100 µM | 77 µM | > 100 µM | > 100 µM | > 100 µM | > 100 µM | > 100 µM
FC(F)(F)c1ccc2c(c1)nc(Cc1ccc(Cl)c(Cl)c1)n2C[C@H]1CCCN2CCCC[C@H]12 | > 100 µM | > 100 µM | > 100 µM | > 100 µM | 34 µM | > 100 µM | > 100 µM | > 100 µM | 4 µM | > 100 µM | > 100 µM | > 100 µM | > 100 µM | > 100 µM
COc1ccc(Cc2nc3cc(C(F)(F)F)ccc3n2C[C@H]2CCCN3CCCC[C@H]23)cc1 | > 100 µM | > 100 µM | > 100 µM | > 100 µM | > 100 µM | > 100 µM | > 100 µM | > 100 µM | ≥ 100 µM | > 100 µM | > 100 µM | > 100 µM | > 100 µM | > 100 µM
CC(=O)Nc1ccc(Cc2nc3cc(C(F)(F)F)ccc3[nH]2)cc1 | > 100 µM | > 100 µM | > 100 µM | > 100 µM | > 100 µM | > 100 µM | > 100 µM | > 100 µM | > 100 µM | > 100 µM | > 100 µM | > 100 µM | > 100 µM | > 100 µM
Clc1ccc(Cc2nc3cc(Cl)c(Cl)cc3[nH]2)cc1 | > 100 µM | > 100 µM | 71 µM | 9 µM | > 100 µM | > 100 µM | > 100 µM | > 100 µM | 37 µM | > 100 µM | > 100 µM | > 100 µM | > 100 µM | > 100 µM
Clc1ccc(Cc2nc3cc(Cl)c(Cl)cc3[nH]2)cc1Cl | > 100 µM | > 100 µM | 70 µM | > 100 µM | > 100 µM | > 100 µM | > 100 µM | > 100 µM | > 100 µM | > 100 µM | > 100 µM | > 100 µM | > 100 µM | > 100 µM
